Screening results: PubChem, Sanford-Burnham Center for Chemical Genomics
An excerpt weighted towards active compounds, which were near 2.4% of everything screened.
DNMT1 block: blocks human DNA methyltransferase DNMT1; P26358; AID 588458; 360,000 tested, 0.83% active; inhibition (reported as % activation of signal), % at 10 µM; DNMT1 molecular beacon, Hinp1I cleavage, fluorescence; in the data active = inhibition above about 50%
SUMO1 PPI mod: alters human SUMO1 binding to SIM partners | AID 602429 | P63165 | 360,000 tested, 0.33% active | inhibition, % at 20 µM | SUMO1 binding to a labelled peptide, TR-FRET, 1 h; in the data active = inhibition above about 37%
Target sequence (P63165 whole entry, looked up): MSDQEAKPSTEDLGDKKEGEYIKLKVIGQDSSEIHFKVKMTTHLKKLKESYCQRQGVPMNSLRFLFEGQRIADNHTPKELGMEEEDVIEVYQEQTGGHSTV
Scp1 inh: blocks human Scp-1 phosphatase activity; 340,000 tested, 0.88% active; Recombinant Scp1, phosphopeptide, malachite green phosphate absorbance; inhibition, % at 20 µM;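 active = inhibition above about 50% at 20 µM, limit read from the data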;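 note: plate controls were DMSO wells with enzyme for no effect and wells lacking enzyme for full effect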
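System: SCP-1 catalytic domain; Reagent: Phospho 17-mer peptide substrate; Doses: one concentration, 20 µM, with 1.0% DMSO; Incubation: 45 min room-temperature reaction, 5 min colour, 30 min stabiliser; Signal: Phosphate-binding colour reagent, absorbance read at 630 nm.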
NadD inh: inhibitors of Staphylococcus aureus NadD; purified NadD enzyme, colorimetric absorbance read-out; inhibition, % at 20 µM; 360,000 tested, 0.78% active; in the data active = inhibition above about 26%
STEP block: inhibitors of human striatal-enriched phosphatase STEP; P54829; 360,000 tested, 0.25% active; recombinant STEP, OMFP fluorogenic substrate, fluorescence; inhibition, % at 20 µM;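 active = inhibition at 20 µM, scaled per plate between control wells, above about 37%, limit read from the data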;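 note: 0% = DMSO with enzyme and substrate and 100% = substrate only without enzyme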
Target sequence (P54829 whole entry, looked up): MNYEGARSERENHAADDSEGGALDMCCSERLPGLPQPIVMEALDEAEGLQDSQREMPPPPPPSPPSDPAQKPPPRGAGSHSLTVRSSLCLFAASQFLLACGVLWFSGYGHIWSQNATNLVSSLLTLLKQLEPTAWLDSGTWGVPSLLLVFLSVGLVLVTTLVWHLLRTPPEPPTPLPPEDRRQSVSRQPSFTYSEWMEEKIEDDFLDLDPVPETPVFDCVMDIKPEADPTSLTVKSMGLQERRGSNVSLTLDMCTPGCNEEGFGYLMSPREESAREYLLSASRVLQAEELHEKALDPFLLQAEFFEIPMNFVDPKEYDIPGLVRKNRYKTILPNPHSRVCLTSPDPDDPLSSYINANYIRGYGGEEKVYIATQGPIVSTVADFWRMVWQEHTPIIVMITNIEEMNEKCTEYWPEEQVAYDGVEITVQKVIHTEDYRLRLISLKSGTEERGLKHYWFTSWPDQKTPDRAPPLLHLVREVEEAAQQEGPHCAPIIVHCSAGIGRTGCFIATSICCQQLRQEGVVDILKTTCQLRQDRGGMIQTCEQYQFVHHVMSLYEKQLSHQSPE
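Assay system: isolated STEP enzyme / Timing: 20 min at room temperature, dark / Doses: 20 µM, 1% DMSO / Technique: fluorescence intensity, excitation 480 nm, emission 540 nm / Reagent: fluorogenic phosphatase substrate OMFP at 25 µM final / Measure: percent inhibition scaled to no-enzyme and uninhibited-enzyme controls, plate-pattern corrected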
LMPTP inh: blocks human LMPTP phosphatase. P24666. recombinant LMPTP-A, OMFP fluorogenic substrate, fluorescence intensity. inhibition, % at 20 µM. 360,000 tested, 0.22% active;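 active = compounds that cut the enzyme signal by at least half of the control window in the single-dose screen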;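 note: plate controls were DMSO wells with enzyme plus substrate for no effect and substrate without enzyme for full effect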
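Assay system: LMPTP-A, protein tyrosine phosphatase of low molecular weight / Medium: pH 6.0 Bis-Tris buffer with DTT and Triton X-100 / Schedule: 50 min enzyme reaction at room temperature, protected from light / Measured by: endpoint fluorescence intensity from OMFP dephosphorylation / Read-out basis: % inhibition relative to no-enzyme and uninhibited control wells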
Beacon interf DR: shows spectral interference in the DNMT1 beacon assay. shares compounds with DNMT1 block. molecular beacon fluorescence, spectral interference counter-screen. IC50, µM. 200 tested, under 10 active. AID 602382
DNMT1 inh conf: confirmation of human DNMT1 inhibitors. shares compounds with DNMT1 block. DNMT1 molecular beacon HinP1I cleavage, fluorescence. inhibition, % at 10 µM. 2,300 tested, 8% active. AID 602385;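 active = average inhibition of at least 30% in the single-concentration confirmation test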
Beacon interf: counter-screen for DNMT1 inhibitors: spectral interference; 2,300 tested, 1% active; activation (fluorescence interference), % at 10 µM; shares compounds with DNMT1 block; DNMT1 molecular beacon spectral interference counterscreen, fluorescence 485/520;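 active = activation of at least 30% at 10 µM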;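 note: DNMT1 catalytic domain with a HinP1I cleavage step and a FAM/dabcyl DNA beacon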
STEP inh conf: STEP (human) phosphatase inhibition, single concentration confirmation; inhibition, % at 20 µM; AID 623866; recombinant STEP, OMFP fluorogenic substrate, fluorescence; shares compounds with STEP block; 520 tested, 32% active;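 note: 0% = enzyme with substrate plus DMSO and 100% = substrate without enzyme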
NadD inh conf: confirmation of Staphylococcus aureus NadD inhibitors | shares compounds with NadD inh | purified S. aureus NadD, colorimetric enzyme assay | inhibition, % at 20 µM | 2,000 tested, 13% active | AID 624309; in the data active = inhibition mostly above about 42%, no sharp cut-off; inactive = mostly below about 42%
An asterisk follows results filed as active; x = not tested or not shown. Unless noted, the rule behind the calls is not given here.

SMILES	DNMT1 block	SUMO1 PPI mod	Scp1 inh	NadD inh	STEP block	LMPTP inh	DNMT1 inh conf	Beacon interf	NadD inh conf	others
Cc1ccccc1NC(=O)CSc1nc2c(c(-c3ccco3)c1C#N)CCCC2	43	-4	1	2	3	0	x	x	x
COC(=O)C1=C(O)/C(=C\c2ccc(CNC(=O)C(=O)Nc3ccc(C)c(C)c3)o2)N=C1C	86*	11	-1	34*	4	8	6	11	7
NS(=O)(=O)c1ccc(N/N=C/c2cn(-c3ccccc3)nc2-c2cccs2)c([N+](=O)[O-])c1	45	-13	9	36*	5	7	0	-3	-6
Cc1ccc(NC(=O)C2CCN(c3ncnc4c3nc3n4CCCCC3)CC2)cc1Cl	-3	6	15	-6	-1	1	x	x	x
O=C(Cn1c2ccccc2c(=O)c2ccccc21)N/N=C/c1cc([N+](=O)[O-])ccc1N1CCCCCC1	72*	-7	87*	50*	89*	66*	4	5	3	STEP inh conf=12
COc1ccc(O)c(/C=N/NC(=S)NCCc2ccccc2)c1	1	-7	-5	3	-2	1	x	x	x
CCOc1ccc(C(=O)Nc2ccc(N3CCCC3)cc2)cc1	80*	-9	-3	35*	0	5	7	0	-4
C=CCNC(=O)c1ccc(-c2ccc([N+](=O)[O-])cc2)o1	-6	-23	-5	5	3	3	x	x	x
COC1=C/C(=C/c2c(N)n3nc(CC(=O)N4CCCC4)sc3nc2=O)C=CC1=O	1	-22	-2	2	-3	1	x	x	x
CCc1nnc(NC(=O)CSc2nc(-c3ccccc3)cc(-c3ccc(F)cc3)c2C#N)s1	52*	-13	7	44*	3	2	0	1	4
COc1ccc(/C(=N/O)C(C)(C)NO)cc1	3	-3	-3	1	-1	-1	x	x	x
O=C(CCCn1c(=S)[nH]c2cc3c(cc2c1=O)OCO3)N1CCN(c2ccc(F)cc2)CC1	-3	-3	-10	22	6	1	x	x	x
O=C(CSc1nc2scc(-c3ccco3)c2c(=O)n1-c1ccccc1)NCC1CCCO1 (stereo unspecified)	93*	11	-5	30*	11	25	0	-3	37
COc1ccc2c3c(cccc13)N(C)N=C2C	93*	10	-2	52*	2	41	-4	-7	9
COc1ccccc1Cc1c(-c2ccco2)nc2ccc(Br)cn12	71*	12	x	45*	2	11	3	4	26
CCCCNC(=O)c1ccc(Cn2c(=S)[nH]c3c([nH]c4ccc(OC)cc43)c2=O)cc1	26	5	-2	16	-2	-1	x	x	x
O=C(CCN1CCN(c2ccccc2)CC1)N/N=C/c1ccc([N+](=O)[O-])o1	-4	-18	-11	9	0	8	x	x	x
CCOc1ccc(NC(=O)c2cccc(-n3cccc3)c2)cc1S(=O)(=O)N1CCOCC1	102*	57*	x	32*	8	22	81*	-3	30	Beacon interf DR=>99
O=C(N/N=C/c1cccnc1)c1ccccc1Cl	-2	2	-4	-8	-2	-2	x	x	x
COc1ccc(C(=O)Nc2ccc(N3CCCC3)cc2)cc1	86*	5	-9	40*	5	40	4	1	0
Cc1ccc2nc(NC(=O)c3ccc(S(=O)(=O)N4CCCc5ccccc54)cc3)sc2c1	95*	1	-6	17	121*	1	3	4	x	STEP inh conf=-5
O=C(/C=C/c1ccco1)N1CCC(Cc2ccccc2)CC1	87*	1	17	34*	1	4	7	-2	21
C=CCn1c(=NC(=O)C2CC2)sc2cc(NC(C)=O)ccc21	1	3	-12	5	0	1	x	x	x
Cc1cc(=O)n2nc(N3CCCC3C(=O)Nc3ccccc3C)sc2n1 (stereo unspecified)	3	6	-1	-1	2	0	x	x	x
C[C@@H]1CC=C[C@H]2[C@H]1C(=O)N(Cc1ccccc1)[C@H]2c1ccc(-c2ccc(N(C)C)cc2)cc1F	-5	-24	12	10	5	8	x	x	x
SMILES	DNMT1 block	SUMO1 PPI mod	Scp1 inh	NadD inh	STEP block	LMPTP inh	DNMT1 inh conf	Beacon interf	NadD inh conf	others
O=C(COC(=O)/C=C/c1ccc(Br)o1)Nc1ccc2[nH]c(=O)[nH]c2c1	82*	104*	x	29*	21	47	14	2	2
COc1ccccc1N1CCN(CCNC(=O)Nc2cccc(C)c2C)CC1	-5	-1	-7	-6	0	0	x	x	x
CCCN1C2CCCC1CC(NC(=O)c1ccccc1OC)C2 (stereo unspecified)	6	2	6	-2	-4	-2	x	x	x
Nc1nc(-c2cc(O)ccc2[N+](=O)[O-])cc(-c2ccccc2)c1[N+](=O)[O-]	60*	50*	18	53*	3	41	5	-6	8
COc1ccccc1/C=C/C=c1\sc2nc(=O)c(Cc3ccccc3)nn2c1=O	93*	15	3	37*	5	11	11	-1	19
COc1ccc(NC(=O)N(C)[C@H]2C[C@H]3c4[nH]c5ccccc5c4CCN3C(=O)[C@H]2[C@H](C)O)cc1	-4	-6	x	5	1	-1	x	x	x
O=C(/C=C/c1ccco1)c1ccc(NC(=O)C23CC4CC(CC(C4)C2)C3)cc1	72*	1	24	33*	3	1	3	0	11
O=C1NC[C@H](Cc2ccccc2)N(C[C@H]2CCCN2C[C@H](Cc2ccccc2)N2C[C@H](Cc3ccccc3)N(CC3CCCCC3)C(=O)C2=O)C1=O	0	6	13	17	3	3	x	x	x
